Assay results gathered from unrelated publications.
Each line is one published result; the experiments were not run side by side.
PIK3CA H1047Y: Phosphatidylinositol 4,5-bisphosphate 3-kinase catalytic subunit alpha isoform (PIK3CA, Homo sapiens, UniProt P42336, H1047Y)
PIK3CA C420R: Phosphatidylinositol 4,5-bisphosphate 3-kinase catalytic subunit alpha isoform (PIK3CA, Homo sapiens, UniProt P42336, C420R)
PIK3CA: Phosphatidylinositol 4,5-bisphosphate 3-kinase catalytic subunit alpha isoform (PIK3CA, Homo sapiens, UniProt P42336)
PIK3CA M1043I: Phosphatidylinositol 4,5-bisphosphate 3-kinase catalytic subunit alpha isoform (PIK3CA, Homo sapiens, UniProt P42336, M1043I)
PIK3CA E545A: Phosphatidylinositol 4,5-bisphosphate 3-kinase catalytic subunit alpha isoform (PIK3CA, Homo sapiens, UniProt P42336, E545A)

CN(c1nccc(-c2cnn3ncccc23)n1)C1CC1 — remaining binding (Phosphatidylinositol 4,5-bisphosphate 3-kinase catalytic subunit alpha isoform (PIK3CA, Homo sapiens, UniProt P42336, E542K); binding; 1 µM): 56%
O=C(Nc1cnc(Oc2ccc(F)cc2)nc1)N1CCc2ncccc2[C@@H]1c1ccc(F)cc1 — remaining binding (PIK3CA H1047Y; cell-free assay; competition with immobilised ligand; 1 µM): 100%
O=C(NCCCN1CCOCC1)c1ccc(Nc2ncc(Cl)c(-c3ccc(Cl)s3)n2)cc1 — remaining binding (PIK3CA C420R; binding; competition with immobilised ligand; 1 µM): 100%
NS(=O)(=O)c1cc(NC(=O)C2(c3ccccc3Cl)CC2)ccc1Oc1cccc(Cl)c1 — remaining binding (PIK3CA; cell-free assay; competition with immobilised ligand; 1 µM): 100%
C=CC(=O)N1CCC(C(=O)NCC(=O)N2CCN(c3nc(-c4cnc(N)nc4C(F)F)nc(N4CCOCC4)n3)CC2)CC1 — remaining binding (PIK3CA C420R; binding; competition with immobilised ligand; 1 µM): 0.6%
O=C(Nc1c[nH]nc1C(=O)NC1CCNCC1)c1cc(F)cc(F)c1 — remaining binding (PIK3CA M1043I; binding; competition with immobilised ligand; 1 µM): 100%
O=C(NCCCN1CCOCC1)c1ccc(Nc2nccc(-c3cc4ccccc4s3)n2)cc1 — remaining binding (PIK3CA; binding; competition with immobilised ligand; 1 µM): 93%
CNCc1ccccc1-c1csc([C@H](C)Nc2nc(C)nc3cc(OC)c(OC)cc23)c1 — remaining binding (PIK3CA M1043I; cell-free assay; competition with immobilised ligand; 1 µM): 100%
CN(C)c1nccc(-c2cnc3ncccn23)n1 — remaining binding (PIK3CA C420R; binding; 1 µM): 58%
COc1cnc(Nc2cccc(S(N)(=O)=O)c2)nc1N1CCN(c2ccccc2)CC1 — remaining binding (PIK3CA E545A; binding; competition with immobilised ligand; 1 µM): 100%
O=C(c1ccc(Nc2ncc(Cl)c(-c3ccc(Cl)s3)n2)cc1)N1CCC(N2CCCC2)CC1 — remaining binding (PIK3CA E545A; binding; competition with immobilised ligand; 1 µM): 100%
c1cnn2ncc(-c3ccnc(N4CCC45COC5)n3)c2c1 — remaining binding (PIK3CA H1047Y; binding; 1 µM): 83%
O=c1nc(-c2ccccn2)sc2ccccc12 — remaining binding (Phosphatidylinositol 4,5-bisphosphate 3-kinase catalytic subunit alpha isoform (PIK3CA, Homo sapiens, UniProt P42336, E545K); cell-free assay; competition with immobilised ligand; 1 µM): 65%
Cc1cnn2ncc(-c3ccnc(N(C)C)n3)c2c1 — remaining binding (PIK3CA E545A; binding; 1 µM): 100%
FC(F)(F)c1ccc2c(c1)nc(-c1cccnc1)n2C1CC1 — remaining binding (PIK3CA C420R; cell-free assay; competition with immobilised ligand; 1 µM): 92%
C[C@H]1CCN(c2nccc(-c3cnn4ncccc34)n2)C1 — remaining binding (PIK3CA M1043I; binding; 1 µM): 100%
CN1CCN(c2ccc(Nc3nccc(-c4cccc([N+](=O)[O-])c4)n3)cc2C(F)(F)F)CC1 — remaining binding (Phosphatidylinositol 4,5-bisphosphate 3-kinase catalytic subunit alpha isoform (PIK3CA, Homo sapiens, UniProt P42336, H1047L); binding; 10 µM): 4.8%
CN(C)c1ncc(F)c(-c2cnn3ncccc23)n1 — remaining binding (PIK3CA E545A; binding; 1 µM): 59%
CCC(=O)N[C@@H]1CC[C@H](C(=O)N(C)c2ccc(-c3nc4ccccc4o3)cc2)C1 — remaining binding (PIK3CA; cell-free assay; competition with immobilised ligand; 1 µM): 88%
c1cncc(-c2cccc(Nc3nccc(NC4CCCCC4)n3)c2)c1 — remaining binding (Phosphatidylinositol 4,5-bisphosphate 3-kinase catalytic subunit alpha isoform (PIK3CA, Homo sapiens, UniProt P42336, Q546K); binding; competition with immobilised ligand; 10 µM): 100%
N[C@H]1CCN(c2nccc(-c3cnn4ncccc34)n2)C1 — remaining binding (PIK3CA C420R; binding; 1 µM): 100%
CCc1ccccc1C(=O)Nc1n[nH]c2c(C)c(F)c(C3C(C#N)=C(C)N(C)C(C)=C3C#N)cc12 — remaining binding (PIK3CA H1047Y; cell-free assay; competition with immobilised ligand; 1 µM): 77%
